Test results reported in ChEMBL document CHEMBL4406794, “N-(7-Cyano-6-(4-fluoro-3-(2-(3-(trifluoromethyl)phenyl)acetamido)phenoxy)benzo[d]thiazol-2-yl)cyclopropanecarboxamide (TAK-632) Analogues as Novel Necroptosis Inhibitors by Targeting Receptor-Interacting Protein Kinase 3 (RIPK3): Synthesis, Structure-Activity Relationships, and in Vivo Efficacy” (J Med Chem, 2019).
Active and inactive are the calls of the source. No cut-off for these calls is given here.

Columns and labels:
HT-29 = assay: Anti-necroptotic activity in human HT-29 cells assessed as inhibition of […]/SM-164/Z-VAD-fmk-induced necroptosis measured after 16 hrs by celltiter-glo luminescent cell viability assay; settings: HT-29, 16 h
Mus musculus [1] = assay: (§1) Protection against TNFalpha/Z-VAD-fmk-induced C57BL/6J mouse model of systemic inflammatory response syndrome assessed as increase in body temperature at 5 to 50 mg/kg, po administered via gavage 2 hrs prior to Z-VAD-fmk addition for 15 mins followed by TNFalpha stimulation for 1 hr and subsequent Z-VAD-fmk addition meaured up to 50 hrs post TNFalpha stimulation by electric thermometer; format: functional, organism-based
Procedure, shortened: (§2)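 Female C57BL/6 mice, fasted overnight, n=10 per group. Compound given by oral gavage at 5, 25 or 50 mg/kg 2 h before TNF. z-VAD-fmk 180 µg i.p., then 15 min later mTNF-α 400 µg/kg i.v. in endotoxin-free PBS, then a further 70 µg z-VAD-fmk i.p. 1 h later. Body temperature and survival followed, compared with vehicle by one-way ANOVA.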

Mus musculus [2] = assay: as §1, with “mouse survial” for “body temperature”, “stimulation” for “stimulation by electric thermometer”; format: functional, organism-based
Procedure, shortened: as §2

[3] = target: T1, Receptor-interacting serine/threonine-protein kinase 1 (Homo sapiens, UniProt Q13546); assay: Binding affinity to wild-type human partial length RIPK1 (M1 to K305 residues) expressed in bacterial expression system after 1 hr by quantitative PCR based KINOMEscan assay
T1 sequence (Q13546 whole entry): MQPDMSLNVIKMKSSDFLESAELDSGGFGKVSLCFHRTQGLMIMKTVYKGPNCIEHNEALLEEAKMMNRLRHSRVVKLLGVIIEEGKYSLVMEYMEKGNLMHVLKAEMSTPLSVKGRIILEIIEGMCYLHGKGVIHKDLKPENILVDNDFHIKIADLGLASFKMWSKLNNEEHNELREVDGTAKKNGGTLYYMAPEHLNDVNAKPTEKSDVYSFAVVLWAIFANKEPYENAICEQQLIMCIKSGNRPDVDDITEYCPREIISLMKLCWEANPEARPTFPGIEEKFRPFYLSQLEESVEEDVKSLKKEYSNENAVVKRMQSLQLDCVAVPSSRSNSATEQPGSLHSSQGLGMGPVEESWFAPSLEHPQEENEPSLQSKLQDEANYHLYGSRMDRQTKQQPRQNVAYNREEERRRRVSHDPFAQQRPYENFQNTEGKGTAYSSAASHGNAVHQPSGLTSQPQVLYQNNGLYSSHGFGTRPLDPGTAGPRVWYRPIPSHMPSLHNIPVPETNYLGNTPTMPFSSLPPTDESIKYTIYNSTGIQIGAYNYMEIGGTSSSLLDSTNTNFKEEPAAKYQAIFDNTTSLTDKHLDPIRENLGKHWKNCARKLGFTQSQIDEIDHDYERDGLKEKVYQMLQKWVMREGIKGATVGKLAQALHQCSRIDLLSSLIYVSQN
Procedure, shortened: (§3)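 KINOMEscan competition binding. Bound kinase eluted with 0.5 μM nonbiotinylated ligand for 30 min and quantified by qPCR. Duplicates averaged.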

[4] = target: Receptor-interacting serine/threonine-protein kinase 3 (Homo sapiens, UniProt Q9Y572); assay: Binding affinity to wild-type human partial length RIPK3 (M1 to Q307 residues) expressed in bacterial expression system after 1 hr by quantitative PCR based KINOMEscan assay
Procedure, shortened: as §3

Homo sapiens = species: Homo sapiens; assay: Selectivity ratio of Kd for human partial length RIPK1 (M1 to K305 residues) expressed in bacterial expression system to Kd for wild-type human partial length RIPK3 (M1 to Q307 residues) expressed in bacterial expression system
[5] = Cytotoxicity against human HT-29 cells measured after 12 hrs by CellTiter-Glo Luminescent assay; format: cell-based
Mus musculus [6] = assay: as §1, with “syndrome” for “syndrome assessed as increase in body temperature”, “25” for “5 to 50”, “relative to control” for “by electric thermometer”; format: functional
Procedure, shortened: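 Overnight-fasted C57BL/6 female mice, n=10 per group. Test compound was given by oral gavage 2 h before mTNF-α. z-VAD-fmk (180 µg) was injected ip, then 15 min later mTNF-α in endotoxin-free PBS was injected iv (400 µg/kg). A second z-VAD-fmk dose (70 µg) was given ip 1 h after TNF. Body temperature and survival were followed against vehicle. One-way ANOVA was used.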

Mus musculus [7] = assay: as §1, with “syndrome” for “syndrome assessed as increase in body temperature”, “100” for “5 to 50”, “relative to control” for “by electric thermometer”; format: functional

Sequence of Receptor-interacting serine/threonine-protein kinase 3 (Q9Y572 whole entry, the tested form may be a part): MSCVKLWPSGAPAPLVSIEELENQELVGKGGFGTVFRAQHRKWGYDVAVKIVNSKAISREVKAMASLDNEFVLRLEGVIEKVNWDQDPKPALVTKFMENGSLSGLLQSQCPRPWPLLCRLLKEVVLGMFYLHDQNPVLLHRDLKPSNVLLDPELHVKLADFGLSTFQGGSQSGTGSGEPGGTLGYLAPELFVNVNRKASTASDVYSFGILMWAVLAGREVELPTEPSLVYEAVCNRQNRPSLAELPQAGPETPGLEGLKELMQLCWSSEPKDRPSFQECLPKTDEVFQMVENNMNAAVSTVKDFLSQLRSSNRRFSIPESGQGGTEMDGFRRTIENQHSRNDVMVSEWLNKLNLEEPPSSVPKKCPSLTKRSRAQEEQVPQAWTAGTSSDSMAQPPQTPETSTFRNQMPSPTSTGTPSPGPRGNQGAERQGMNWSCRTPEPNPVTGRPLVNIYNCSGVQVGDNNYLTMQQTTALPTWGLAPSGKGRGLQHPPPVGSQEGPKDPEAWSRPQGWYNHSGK

Row | Compound | EC50 (HT-29) [nM] | Kd [3] [nM] | Kd [4] [nM] | CC50 at 12 h [5] [nM] | also measured
1 | N#Cc1c(Oc2ccc(F)c(NC(=O)Cc3ccccc3)c2)ccc2nc(NC(=O)C3CC3)sc12 | > 20000 | – | – | – | –
2 | O=C(Cc1cccc(C(F)(F)F)c1)Nc1cc(Oc2ccc3nc(NC(=O)C4CC4)sc3c2)ccc1F | – | – | – | – | Activity (Mus musculus [1]): Active; Activity (Mus musculus [2]): Active
3 | CC(=O)c1cccc(NC(=O)Nc2cc(Oc3ccc4nc(NC(=O)C5CC5)sc4c3)ccc2F)c1 | 1000 | > 5000 | 53 | > 50000 | Ratio (Homo sapiens): > 94.3
4 | CCCCCCCCC(=O)Nc1nc2ccc(Oc3ccc(F)c(NC(=O)Cc4cccc(C(F)(F)F)c4)c3)c(C#N)c2s1 | > 20000 | – | – | – | –
5 | Cc1ccc(CC(=O)Nc2cc(Oc3ccc4nc(NC(=O)C5CC5)sc4c3)ccc2F)cc1C | 1670 | 1200 | 72 | > 50000 | –
6 | O=C(Nc1nc2ccc(Oc3ccc(F)c(NCc4cccc(C(F)(F)F)c4)c3)cc2s1)C1CC1 | > 20000 | – | – | – | –
7 | N#Cc1cccc(CC(=O)Nc2cc(Oc3ccc4nc(NC(=O)C5CC5)sc4c3)ccc2F)c1 | 1290 | 780 | 120 | > 50000 | –
8 | Cc1cccc(CC(=O)Nc2cc(Oc3ccc4nc(NC(=O)C5CC5)sc4c3)ccc2F)c1 | 380 | 320 | 33 | > 50000 | –
9 | O=C(Cc1ccc2c(c1)OCO2)Nc1cc(Oc2ccc3nc(NC(=O)C4CC4)sc3c2)ccc1F | 2320 | 1100 | 81 | > 50000 | Ratio (Homo sapiens): 13
10 | N#Cc1c(Oc2ccc(F)c(NC(=O)Cc3cccc(C(F)(F)F)c3)c2)ccc2nc(NC(=O)c3ccccc3)sc12 | > 20000 | – | – | – | –
11 | N#Cc1c(Oc2ccc(F)c(NC(=O)Cc3ccc([N+](=O)[O-])cc3)c2)ccc2nc(NC(=O)C3CC3)sc12 | > 20000 | – | – | – | –
12 | O=C(Cc1cccc(O)c1)Nc1cc(Oc2ccc3nc(NC(=O)C4CC4)sc3c2)ccc1F | > 20000 | – | – | – | –
13 | O=C(Nc1nc2ccc(Oc3ccc(F)c(NS(=O)(=O)c4cccc(C(F)(F)F)c4)c3)cc2s1)C1CC1 | > 20000 | – | – | – | –
14 | Cc1cccc(NC(=O)Nc2cc(Oc3ccc4nc(NC(=O)C5CC5)sc4c3)ccc2F)c1 | 580 | 2200 | 93 | > 50000 | Ratio (Homo sapiens): 23.6
15 | O=C(Cc1cccc(OC(F)(F)F)c1)Nc1cc(Oc2ccc3nc(NC(=O)C4CC4)sc3c2)ccc1F | 60 | 49 | 120 | > 50000 | –
16 | O=C(Cc1ccccn1)Nc1cc(Oc2ccc3nc(NC(=O)C4CC4)sc3c2)ccc1F | 8300 | – | – | – | –
17 | O=C(Nc1nc2ccc(Oc3ccc(F)c(NCc4ccc5c(c4)OCO5)c3)cc2s1)C1CC1 | > 20000 | – | – | – | –
18 | O=C(Cc1cccc(C(F)(F)F)n1)Nc1cc(Oc2ccc3nc(NC(=O)C4CC4)sc3c2)ccc1F | 320 | 220 | 280 | > 50000 | –

Row | Compound | EC50 (HT-29) [nM] | Kd [3] [nM] | Kd [4] [nM] | CC50 at 12 h [5] [nM] | also measured
19 | Cn1cc(CC(=O)Nc2cc(Oc3ccc4nc(NC(=O)C5CC5)sc4c3)ccc2F)c2ccccc21 | 3810 | 4800 | 1400 | > 50000 | –
20 | O=C(Cc1cccc(C(F)(F)F)c1F)Nc1cc(Oc2ccc3nc(NC(=O)C4CC4)sc3c2)ccc1F | 490 | 510 | 99 | > 50000 | –
21 | N#Cc1c(Oc2ccc(F)c(NC(=O)Cc3cccc(C(F)(F)F)c3F)c2)ccc2nc(NC(=O)C3CC3)sc12 | 2030 | – | – | – | –
22 | O=C(Cc1ccccc1C(F)(F)F)Nc1cc(Oc2ccc3nc(NC(=O)C4CC4)sc3c2)ccc1F | 11400 | – | – | – | –
23 | O=C(Cc1cccc(C(F)(F)F)c1Cl)Nc1cc(Oc2ccc3nc(NC(=O)C4CC4)sc3c2)ccc1F | > 20000 | – | – | – | –
24 | O=C(Cc1cc(C(F)(F)F)cc(C(F)(F)F)c1)Nc1cc(Oc2ccc3nc(NC(=O)C4CC4)sc3c2)ccc1F | 9700 | – | – | > 50000 | –
25 | O=C(CCc1cccc(C(F)(F)F)c1)Nc1cc(Oc2ccc3nc(NC(=O)C4CC4)sc3c2)ccc1F | 650 | 510 | 790 | > 50000 | –
26 | N#Cc1c(Oc2ccc(F)c(NC(=O)c3cccc(C(F)(F)F)c3)c2)ccc2nc(NC(=O)C3CC3)sc12 | > 20000 | – | – | – | –
27 | COc1cccc(CC(=O)Nc2cc(Oc3ccc4nc(NC(=O)C5CC5)sc4c3)ccc2F)c1 | 330 | 240 | 55 | > 50000 | –
28 | N#Cc1c(Oc2ccc(F)c(NC(=O)Cc3cccc(C(F)(F)F)c3)c2)ccc2nc(NC(=O)OCc3ccccc3)sc12 | > 20000 | – | – | – | –
29 | O=C(Cc1cccc([N+](=O)[O-])c1)Nc1cc(Oc2ccc3nc(NC(=O)C4CC4)sc3c2)ccc1F | 610 | 770 | 110 | > 50000 | –
30 | CCC(=O)Nc1nc2ccc(Oc3ccc(F)c(NC(=O)Cc4cccc(C(F)(F)F)c4)c3)c(C#N)c2s1 | > 20000 | – | – | – | –
31 | COc1cccc(NC(=O)Nc2cc(Oc3ccc4nc(NC(=O)C5CC5)sc4c3)ccc2F)c1 | 1370 | 3600 | 69 | > 50000 | Ratio (Homo sapiens): 52.1
32 | N#Cc1c(Oc2ccc(F)c(NC(=O)Cc3cccc(C(F)(F)F)c3)c2)ccc2nc(NC(=O)C3CC3)sc12 | – | 480 | – | > 50000 | Activity (Mus musculus [1]): Active; Activity (Mus musculus [2]): Active; Activity (Mus musculus [6]): 20%; Activity (Mus musculus [7]): 70%
33 | CCOC(=O)c1cccc(NC(=O)Nc2cc(Oc3ccc4nc(NC(=O)C5CC5)sc4c3)ccc2F)c1 | 7740 | > 5000 | 72 | > 50000 | Ratio (Homo sapiens): > 69.4
34 | O=C(Cc1ccc(F)c(C(F)(F)F)c1)Nc1cc(Oc2ccc3nc(NC(=O)C4CC4)sc3c2)ccc1F | 400 | 590 | 130 | > 50000 | –
35 | O=C(Nc1nc2ccc(Oc3ccc(F)c(NC(=O)C4(c5cccc(C(F)(F)F)c5)CC4)c3)cc2s1)C1CC1 | > 20000 | – | – | > 50000 | –
36 | N#Cc1c(Oc2ccc(F)c(NC(=O)Cc3cccc(F)c3)c2)ccc2nc(NC(=O)C3CC3)sc12 | > 20000 | – | – | – | –
